Test results from ChEMBL document CHEMBL2346608, “New annelated thieno[2,3-e][1,2,3]triazolo[1,5-a]pyrimidines, with potent anticancer activity, designed through VLAK protocol” (2013).

How the values were obtained:
Assay type in all cases: functional
HOP-62 = experiment: Antiproliferative activity against human HOP62 cells after 48 hrs by sulforhodamine B assay; details: HOP-62, 48 h
How it was run: (§1)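 Cells grown in RPMI 1640 with 5% FBS and 2 mM L-glutamine, plated at 5000–40,000 cells/well and preincubated 24 h at 37 °C, 5% CO2. Five drug concentrations (10-fold or ½-log dilutions from DMSO stocks) applied for 48 h. TCA-fixed (final 10% adherent, 16% suspension), SRB-stained, A515 read. Growth versus time-zero and control wells gave GI50, TGI, LC50.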

SK-OV-3 = experiment: Antiproliferative activity against human SKOV3 cells after 48 hrs by sulforhodamine B assay; details: SK-OV-3, 48 h; how it was run: as §1
K562 = experiment: Antiproliferative activity against human K562 cells after 48 hrs by sulforhodamine B assay; details: K562, 48 h; how it was run: as §1
SK-MEL-5 = experiment: Antiproliferative activity against human SK-MEL-5 cells after 48 hrs by sulforhodamine B assay; details: SK-MEL-5, 48 h; how it was run: as §1
CAKI-1 = experiment: Antiproliferative activity against human CAKI-1 cells after 48 hrs by sulforhodamine B assay; details: CAKI-1, 48 h; how it was run: as §1
A498 = experiment: Antiproliferative activity against human A498 cells after 48 hrs by sulforhodamine B assay; details: A498, 48 h; how it was run: as §1
MDA-MB-231 = experiment: Antiproliferative activity against human MDA-MB-231 cells after 48 hrs by sulforhodamine B assay; details: MDA-MB-231, 48 h; how it was run: as §1
NCI-H522 = experiment: Antiproliferative activity against human NCI-H522 cells after 48 hrs by sulforhodamine B assay; details: NCI-H522, 48 h; how it was run: as §1
Malme-3M = experiment: Antiproliferative activity against human MALME-3M cells after 48 hrs by sulforhodamine B assay; how it was run: as §1
NCI-H460 = experiment: Antiproliferative activity against human NCI-H460 cells after 48 hrs by sulforhodamine B assay; details: NCI-H460, 48 h; how it was run: as §1
NCI-H226 = experiment: Antiproliferative activity against human NCI-H226 cells after 48 hrs by sulforhodamine B assay; details: NCI-H226, 48 h; how it was run: as §1
RXF 393 = experiment: Antiproliferative activity against human RXF393 cells after 48 hrs by sulforhodamine B assay; details: RXF 393, 48 h; how it was run: as §1
M14 = experiment: Antiproliferative activity against human M14 cells after 48 hrs by sulforhodamine B assay; details: M14, 48 h; how it was run: as §1
NCI/ADR-RES = experiment: Antiproliferative activity against human NCI/ADR-RES cells after 48 hrs by sulforhodamine B assay; how it was run: as §1
NCI-H23 = experiment: Antiproliferative activity against human NCI-H23 cells after 48 hrs by sulforhodamine B assay; details: NCI-H23, 48 h; how it was run: as §1
OVCAR-8 = experiment: Antiproliferative activity against human OVCAR8 cells after 48 hrs by sulforhodamine B assay; details: OVCAR-8, 48 h; how it was run: as §1
A549 = experiment: Antiproliferative activity against human A549 cells after 48 hrs by sulforhodamine B assay; details: A549, 48 h; how it was run: as §1
MOLT-4 = experiment: Antiproliferative activity against human MOLT4 cells after 48 hrs by sulforhodamine B assay; details: MOLT-4, 48 h; how it was run: as §1
TK-10 = experiment: Antiproliferative activity against human TK10 cells after 48 hrs by sulforhodamine B assay; details: TK-10, 48 h
How it was run: (§2)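 Cells in RPMI 1640 with 5% FBS and 2 mM L-glutamine were seeded at 5000–40,000/well according to doubling time and preincubated 24 h at 37 °C in 5% CO2. Time-zero plates were TCA-fixed when drug was added. Five 10-fold or ½-log dilutions from DMSO stocks were added for 48 h. After SRB staining, A515 was read and GI50 derived from [(Ti−Tz)/(C−Tz)]×100 = 50.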

SF-268 = experiment: Antiproliferative activity against human SF268 cells after 48 hrs by sulforhodamine B assay; details: SF-268, 48 h; how it was run: as §1
SN12C = experiment: Antiproliferative activity against human SN12C cells after 48 hrs by sulforhodamine B assay; how it was run: as §1
SW-620 = experiment: Antiproliferative activity against human SW620 cells after 48 hrs by sulforhodamine B assay; details: SW-620, 48 h; how it was run: as §2
SNB-75 = experiment: Antiproliferative activity against human SNB75 cells after 48 hrs by sulforhodamine B assay; details: SNB-75, 48 h; how it was run: as §2
SF-295 = experiment: Antiproliferative activity against human SF295 cells after 48 hrs by sulforhodamine B assay; details: SF-295, 48 h; how it was run: as §1
KM12 = experiment: Antiproliferative activity against human KM12 cells after 48 hrs by sulforhodamine B assay; details: KM12, 48 h; how it was run: as §1
UO-31 = experiment: Antiproliferative activity against human UO31 cells after 48 hrs by sulforhodamine B assay; details: UO-31, 48 h; how it was run: as §2
OVCAR-3 = experiment: Antiproliferative activity against human OVCAR3 cells after 48 hrs by sulforhodamine B assay; details: OVCAR-3, 48 h; how it was run: as §1
COLO 205 = experiment: Antiproliferative activity against human COLO205 cells after 48 hrs by sulforhodamine B assay; details: COLO 205, 48 h; how it was run: as §1
UACC-257 = experiment: Antiproliferative activity against human UACC257 cells after 48 hrs by sulforhodamine B assay; details: UACC-257, 48 h; how it was run: as §2

## O=C(CCCn1c(=O)c2sc3ccccc3c2n2nnc(-c3ccccc3)c12)NCCc1c[nH]cn1
HOP-62
  GI50: 2.29 µM
  LC50: > 100 µM
HOP-62; read-out: pTGI (converted)
  TGI: 5.25 µM
SK-OV-3
  GI50: 3.47 µM
  LC50: 66.1 µM
SK-OV-3; read-out: pTGI (converted)
  TGI: 15.5 µM
K562
  GI50: 0.437 µM
SK-MEL-5
  GI50: 1.91 µM
  LC50: 8.91 µM
SK-MEL-5; read-out: pTGI (converted)
  TGI: 4.07 µM
CAKI-1
  GI50: 0.182 µM
CAKI-1; read-out: pLC50 (the source's name) (converted)
  CC50: 4.47 µM
CAKI-1; read-out: pTGI (converted)
  TGI: 1.7 µM
A498
  GI50: 1.55 µM
  LC50: 5.75 µM
A498; read-out: pTGI (converted)
  TGI: 3.02 µM
MDA-MB-231
  GI50: 1.91 µM
  LC50: 6.76 µM
MDA-MB-231; read-out: pTGI (converted)
  TGI: 3.63 µM
NCI-H522
  GI50: 1.05 µM
  LC50: 81.3 µM
NCI-H522; read-out: pTGI (converted)
  TGI: 11.7 µM
Malme-3M
  GI50: 2.51 µM
  LC50: > 100 µM
Malme-3M; read-out: pTGI (converted)
  TGI: 5.5 µM
NCI-H460
  GI50: 1.86 µM
  LC50: 7.76 µM
NCI-H460; read-out: pTGI (converted)
  TGI: 3.8 µM
NCI-H226
  GI50: 18.6 µM
  LC50: 75.9 µM
NCI-H226; read-out: pTGI (converted)
  TGI: 38 µM
RXF 393
  GI50: 2.51 µM
  LC50: > 100 µM
RXF 393; read-out: pTGI (converted)
  TGI: 5.01 µM
M14
  GI50: 1.7 µM
M14; read-out: pTGI (converted)
  TGI: 3.8 µM
NCI/ADR-RES
  GI50: 3.24 µM
  LC50: > 100 µM
NCI/ADR-RES; read-out: pTGI (converted)
  TGI: > 100 µM
NCI-H23
  GI50: 2.95 µM
  LC50: > 100 µM
NCI-H23; read-out: pTGI (converted)
  TGI: 11.7 µM
OVCAR-8
  GI50: 0.324 µM
  LC50: > 100 µM
OVCAR-8; read-out: pTGI (converted)
  TGI: 2.82 µM
A549
  GI50: 2.09 µM
A549; read-out: pTGI (converted)
  TGI: 4.57 µM
MOLT-4
  GI50: 1.17 µM
TK-10
  GI50: 2.14 µM
TK-10; read-out: pTGI (converted)
  TGI: 3.98 µM
SF-268
  GI50: 1.78 µM
  LC50: 7.76 µM
SF-268; read-out: pTGI (converted)
  TGI: 3.72 µM
SN12C
  GI50: 0.269 µM
  LC50: 5.13 µM
SN12C; read-out: pTGI (converted)
  TGI: 1.86 µM
SW-620
  GI50: 0.407 µM
SNB-75
  GI50: 1.86 µM
  LC50 (concentration killing 50% of starting cells): 8.71 µM
SNB-75; read-out: pTGI (converted)
  TGI: 4.07 µM
SF-295
  GI50: 1.7 µM
SF-295; read-out: pTGI (converted)
  TGI: 3.63 µM
KM12
  GI50: 1.15 µM
KM12; read-out: pTGI (converted)
  TGI: 2.82 µM
UO-31
  GI50: 1.91 µM
UO-31; read-out: pTGI (converted)
  TGI: 3.72 µM
OVCAR-3
  GI50: 1.51 µM
  LC50: 6.61 µM
OVCAR-3; read-out: pTGI (converted)
  TGI: 3.16 µM
COLO 205
  GI50: 1.1 µM
  LC50: > 100 µM
COLO 205; read-out: pTGI (converted)
  TGI: 4.79 µM
UACC-257
  GI50: 2.04 µM
  LC50: > 100 µM
UACC-257; read-out: pTGI (converted)
  TGI: 4.57 µM
